Measured values published in ChEMBL document CHEMBL4177624, “Rationally designed hecogenin thiosemicarbazone analogs as novel MEK inhibitors for the control of breast malignancies” (Bioorg Med Chem, 2017).
The source made the active and inactive calls. The rule behind the calls is not given here.

Assays:
[1] = tested on: MDA-MB-231; assay: Antimigratory activity against human MDA-MB-231 cells at 10 to 80 uM after 24 hrs by scratch wound-healing assay; format: functional, cell-based
[2] = tested on: MDA-MB-231; assay: Cytotoxicity against human MDA-MB-231 cells at 100 uM after 24 hrs by LDH release assay (reference value: 100%); format: functional
In short: (§1)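 LDH release kit on MDA-MB-231 cells at four doses. LDH in the culture medium used as the marker of plasma membrane damage, expressed as percent cytotoxicity.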

[3] = tested on: MDA-MB-231; assay: Antiinvasive activity against human MDA-MB-231 cells after 24 hrs by cell invasion assay; format: functional, cell-based; conditions: MDA-MB-231, 24 h
In short: (§2)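 Invasion of MDA-MB-231 cells through extracellular matrix coating in a CultreCoat chamber, four doses, 24 h after plating. Non-invaded cells on the upper surface imaged by microscopy. Percent invasion read against vehicle control; IC50 taken from the dose-response curve.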

[4] = biological target: T1, Dual specificity mitogen-activated protein kinase kinase; MEK1/2 (Homo sapiens) (UniProt P36507+Q02750); assay: Inhibition of MEK phosphorylation in human MDA-MB-231 cell lysate at 1.5 to 4 uM after 72 hrs by Western blot analysis
In short: (§3)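 MDA-MB-231 cells treated with two doses or vehicle, then lysed. Western blot of phosphorylated MEK, ERK (MAPK) and MSK, each compared with vehicle control.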

[5] = biological target: T1, Dual specificity mitogen-activated protein kinase kinase; MEK1/2 (Homo sapiens); assay: Inhibition of MEK in human MDA-MB-231 cell lysate assessed as reduction in MSK phosphorylation at 1.5 to 4 uM after 72 hrs by Western blot analysis; in short: as §3
[6] = tested on: MDA-MB-231; assay: Antitumor activity against human GFP-fused MDA-MB-231 cells xenografted in Foxn1nu/Foxn1+ mouse assessed as tumor growth inhibition at 10 mg/kg, ip administered 3 times per week for 28 days relative to control; format: functional; conditions: MDA-MB-231, ip, 672 h, read-out: TGI
In short: (§4)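 Athymic nude Foxn1nu/Foxn1+ mice given orthotopic MDA-MB-231/GFP implants. Once tumors were palpable (5-day latency), mice received 10 mg/kg ip three times weekly for 28 days; controls got vehicle. Tumor volume tracked by caliper, giving percent growth inhibition at study end. Body weight checked at each dose and toxicity signs observed.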

[7] = tested on: MDA-MB-231; assay: Cytotoxicity against human MDA-MB-231 cells at 50 uM after 24 hrs by LDH release assay (reference value: 100%); format: functional; in short: as §1
[8] = tested on: MDA-MB-231; assay: Cytotoxicity against human MDA-MB-231 cells at 25 uM after 24 hrs by LDH release assay (reference value: 100%); format: functional; in short: as §1
[9] = tested on: MDA-MB-231; assay: Antiinvasive activity against human MDA-MB-231 cells at 80 uM after 24 hrs by cell invasion assay relative to control; format: functional; in short: as §2
[10] = biological target: T1, Dual specificity mitogen-activated protein kinase kinase; MEK1/2 (Homo sapiens); assay: Inhibition of MEK in human MDA-MB-231 cell lysate assessed as reduction in MAPK phosphorylation at 1.5 to 4 uM after 72 hrs by Western blot analysis; in short: as §3
[11] = tested on: BT-474; assay: Antiproliferative activity against human BT474 cells after 72 hrs by MTT assay; format: functional, cell-based; conditions: BT-474, 72 h
In short: (§5)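 Six human breast carcinoma lines of differing molecular and phenotypic character were each exposed to a range of concentrations for 72 h. Proliferation was read by MTT. Results are given as mean percent viability, with IC₅₀ ± SEM calculated per cell line.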

[12] = tested on: MDA-MB-231; assay: Cytotoxicity against human MDA-MB-231 cells at 100 uM after 24 hrs by LDH release assay relative to control; format: functional; in short: as §1
[13] = tested on: SK-BR-3; assay: Antiproliferative activity against human SKBR3 cells after 72 hrs by MTT assay; format: functional, cell-based; conditions: SK-BR-3, 72 h; in short: as §5
[14] = tested on: MCF7; assay: Antiproliferative activity against human MCF7 cells after 72 hrs by MTT assay; format: functional, cell-based; conditions: MCF7, 72 h; in short: as §5
[15] = tested on: T47D; assay: Antiproliferative activity against human T47D cells after 72 hrs by MTT assay; format: functional, cell-based; in short: as §5
[16] = tested on: Mus musculus; assay: Toxicity in Foxn1nu/Foxn1+ mouse xenografted with human GFP-fused MDA-MB-231 cells assessed as reduction in body weight at 10 mg/kg, ip administered 3 times per week for 28 days relative to control; format: organism-based; conditions: in vivo, 672 h; in short: as §4
[17] = tested on: MDA-MB-468; assay: Antiproliferative activity against human MDA-MB-468 cells after 72 hrs by MTT assay; format: functional, cell-based; conditions: MDA-MB-468, 72 h; in short: as §5
[18] = tested on: MDA-MB-231; assay: Antiproliferative activity against human MDA-MB-231 cells after 72 hrs by MTT assay; format: functional, cell-based; conditions: MDA-MB-231, 72 h
In short: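 MDA-MB-231 triple-negative breast cancer cells were exposed to a range of concentrations for 72 h. Proliferation was read by MTT. Results are given as mean percent viability versus concentration, with IC₅₀ ± SEM calculated from the curve.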

[19] = tested on: MDA-MB-231; assay: Cytotoxicity against human MDA-MB-231 cells at 75 uM after 24 hrs by LDH release assay (reference value: 100%); format: functional; in short: as §1
[20] = tested on: MDA-MB-231; assay: Antimigratory activity against human MDA-MB-231 cells after 24 hrs by scratch wound-healing assay; format: functional, cell-based
[21] = tested on: MDA-MB-231; assay: Cytotoxicity against human MDA-MB-231 cells at 5 uM after 24 hrs by LDH release assay (reference value: 100%); format: functional
In short: (§6)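 MDA-MB-231 cells were treated at four concentrations. LDH released into the culture medium through damaged plasma membranes was measured with a commercial LDH cytotoxicity kit and expressed as percent cytotoxicity.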

[22] = tested on: MDA-MB-231; assay: Cytotoxicity against human MDA-MB-231 cells at 2.5 uM after 24 hrs by LDH release assay (reference value: 100%); format: functional; in short: as §6
[23] = tested on: MDA-MB-231; assay: Cytotoxicity against human MDA-MB-231 cells at 10 uM after 24 hrs by LDH release assay (reference value: 100%); format: functional; in short: as §6
[24] = tested on: MDA-MB-231; assay: Cytotoxicity against human MDA-MB-231 cells at 1.25 uM after 24 hrs by LDH release assay (reference value: 100%); format: functional; in short: as §6
[25] = tested on: MCF-10A; assay: Cytotoxicity against human MCF10A cells at 1 to 20 uM by MTT assay; format: cell-based
In short: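 Immortalized, non-tumorigenic MCF-10A mammary epithelial cells were treated at several concentrations (1-20 μM). Mean percent viability was compared with the matching vehicle control-treated group.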

[26] = tested on: MDA-MB-231; assay: Cytotoxicity against human MDA-MB-231 cells at 10 uM after 24 hrs by LDH release assay relative to control; format: functional
[27] = tested on: MDA-MB-231; assay: Antiinvasive activity against human MDA-MB-231 cells at 5 uM after 24 hrs by cell invasion assay relative to control; format: functional
In short: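 MDA-MB-231 cells were plated in CultreCoat coated-insert invasion chambers and treated at four concentrations or with vehicle. At 24 h post-plating, non-invading cell density on the upper surface was assessed by microscopy. Percent invasion inhibition relative to vehicle was calculated, and IC₅₀ was derived from the dose-response.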

T1 sequence (P36507 whole entry, looked up): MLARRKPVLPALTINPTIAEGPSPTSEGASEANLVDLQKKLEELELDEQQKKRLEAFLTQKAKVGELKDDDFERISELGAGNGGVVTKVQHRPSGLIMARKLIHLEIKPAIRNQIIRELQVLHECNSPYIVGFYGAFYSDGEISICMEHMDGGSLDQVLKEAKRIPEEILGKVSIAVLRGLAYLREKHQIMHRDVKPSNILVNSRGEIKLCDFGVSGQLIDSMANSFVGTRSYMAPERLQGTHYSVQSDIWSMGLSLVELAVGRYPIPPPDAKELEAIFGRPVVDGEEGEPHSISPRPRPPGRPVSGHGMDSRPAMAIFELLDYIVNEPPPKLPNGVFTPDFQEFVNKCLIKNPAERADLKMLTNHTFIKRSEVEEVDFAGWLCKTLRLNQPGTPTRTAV
T1 sequence (Q02750 whole entry, looked up): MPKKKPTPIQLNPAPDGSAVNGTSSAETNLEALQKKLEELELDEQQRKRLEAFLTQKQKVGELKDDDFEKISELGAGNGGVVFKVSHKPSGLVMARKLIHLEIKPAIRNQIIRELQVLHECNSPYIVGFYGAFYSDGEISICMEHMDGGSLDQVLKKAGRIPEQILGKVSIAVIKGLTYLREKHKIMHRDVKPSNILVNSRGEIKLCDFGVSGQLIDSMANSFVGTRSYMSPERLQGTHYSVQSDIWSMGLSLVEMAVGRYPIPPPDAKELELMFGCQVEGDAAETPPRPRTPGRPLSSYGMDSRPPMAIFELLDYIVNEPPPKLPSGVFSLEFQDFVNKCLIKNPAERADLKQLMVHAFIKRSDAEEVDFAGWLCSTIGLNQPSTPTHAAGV

| SMILES | IC50 [11] | IC50 [13] | IC50 [14] | IC50 [15] | IC50 [17] | IC50 [18] | further results |
| --- | --- | --- | --- | --- | --- | --- | --- |
| C[C@@H]1CC[C@@]2(OC1)O[C@H]1C[C@H]3[C@@H]4CC[C@H]5C[C@@H](O)CC[C@]5(C)[C@H]4CC(=O)[C@]3(C)[C@H]1[C@@H]2C | 38.2 µM | 33.3 µM | 31 µM | 36.6 µM | 35.2 µM | 28.7 µM | Activity [1]: Active; Activity [2]: 27.8%; IC50 [3]: 37.1 µM; inhibition [4]: Active; inhibition [5]: Active; inhibition in vivo at 10 mg/kg [6]: 57.4%; Activity [7]: 2.72%; Activity [8]: 0.04%; Activity [9]: 86.2%; inhibition [10]: Active; Activity [12]: 27.8%; Activity [16]: Non-Toxic; Activity [19]: 10.3% |
| Cc1ccccc1NC(=S)N/N=C1\C[C@H]2[C@@H](CC[C@H]3C[C@@H](O)CC[C@@]32C)[C@@H]2C[C@@H]3O[C@]4(CC[C@@H](C)CO4)[C@@H](C)[C@@H]3[C@@]12C | 2.6 µM | 2.3 µM | 2.1 µM | 3 µM | 2.4 µM | 1.9 µM | Activity [20]: Dose-dependent effect; IC50 ([20]; MDA-MB-231, 24 h): 2.5 µM; IC50 [3]: 2.2 µM; Activity [21]: 1.8%; inhibition [4]: Active; inhibition [5]: Active; inhibition in vivo at 10 mg/kg [6]: 78.1%; inhibition [10]: Active; Activity [22]: 1.27%; Activity [23]: 5.94%; Activity [24]: 0.74%; Activity [25]: Non-Toxic; Activity [26]: 5.9%; Activity [16]: Non-Toxic; Activity [27]: 92.4% |
| C[C@@H]1CC[C@@]2(OC1)O[C@H]1C[C@H]3[C@@H]4CC[C@H]5C[C@@H](O)CC[C@]5(C)[C@H]4C/C(=N\NC(=S)Nc4ccccc4Cl)[C@]3(C)[C@H]1[C@@H]2C | 6.5 µM | 5.7 µM | 5.9 µM | 7 µM | 6.2 µM | 5.5 µM | – |
| C[C@@H]1CC[C@@]2(OC1)O[C@H]1C[C@H]3[C@@H]4CC[C@H]5C[C@@H](O)CC[C@]5(C)[C@H]4C/C(=N\NC(=O)Nc4cccc(Cl)c4)[C@]3(C)[C@H]1[C@@H]2C | 12 µM | 9.8 µM | 9.7 µM | 13 µM | 10.9 µM | 10 µM | – |
| COc1ccccc1NC(=S)N/N=C1\C[C@H]2[C@@H](CC[C@H]3C[C@@H](O)CC[C@@]32C)[C@@H]2C[C@@H]3O[C@]4(CC[C@@H](C)CO4)[C@@H](C)[C@@H]3[C@@]12C | 8.8 µM | 7.5 µM | 7.1 µM | 10.2 µM | 7.5 µM | 6.8 µM | – |
| C[C@@H]1CC[C@@]2(OC1)O[C@H]1C[C@H]3[C@@H]4CC[C@H]5C[C@@H](OC(=O)c6ccc(F)cc6)CC[C@]5(C)[C@H]4CC(=O)[C@]3(C)[C@H]1[C@@H]2C | 30 µM | 36 µM | 28 µM | 29 µM | 33.4 µM | 27 µM | – |
| C[C@@H]1CC[C@@]2(OC1)O[C@H]1C[C@H]3[C@@H]4CC[C@H]5C[C@@H](OC(=O)c6ccco6)CC[C@]5(C)[C@H]4CC(=O)[C@]3(C)[C@H]1[C@@H]2C | > 40 µM | > 40 µM | > 40 µM | > 40 µM | > 40 µM | > 40 µM | – |
